Experiments:
Assay type in all cases: functional, cell-based
IGROV-1 = assay: In vitro cytotoxicity against human tumor IGROV cell line (ovarian cancer)
Outline: (§1)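 Cells kept in log-phase culture in RPMI 1640 with Hepes and phenol red, 10% FCS, penicillin 100 IU/mL and streptomycin 100 µg/mL. Complexes dissolved in water and diluted in full medium, then added after 48 h preincubation in 96-well plates. Incubation 120 h at 37 °C, 8.5% CO2. IC50 read by sulforhodamine-B microculture test.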

L1210 [1] = assay: In vitro cytotoxicity against mouse tumor L1210 cell line (resistant to Cisplatin)
Outline: (§2)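 Suspension culture in RPMI 1640 with 10% heat-inactivated fetal calf serum, no antibiotics, 37 °C, 5% CO2. Cells seeded at 10^5 cells/mL in 96-well plates and exposed 48 h to a range of platinum complex concentrations. MTT added, 4 h at 37 °C, then wash with PBS. Dye taken up in 2-propanol, absorbance read at 570 nm. IC50 taken as 50% absorbance drop versus drug-free control.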

EVSA-T = assay: In vitro cytotoxicity against human tumor EVSA-T cell line (breast cancer); outline: as §1
WiDr = assay: In vitro cytotoxicity against human tumor WIDR cell line (colon cancer); outline: as §1
M19-MEL = assay: In vitro cytotoxicity against human tumor M19 cell line (melanoma cancer); outline: as §1
L1210 [2] = assay: In vitro cytotoxicity against mouse tumor L1210 cell line (sensitive to Cisplatin); outline: as §2
MCF7 = assay: In vitro cytotoxicity against human tumor MCF-7 cell line (breast cancer); outline: as §1
NCI-H226 = assay: In vitro cytotoxicity against human tumor H226 cell line (nonsmall cell lung cancer); outline: as §1
A498 = assay: In vitro cytotoxicity against human tumor A498 cell line (renal cancer); outline: as §1
L1210 [3] = assay: Ratio of in vitro cytotoxicity against mouse tumor L1210 cell line (resistant to Cisplatin) to that of sensitive L1210 cell line
Outline: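 Resistant and sensitive L1210 cells in suspension culture, RPMI 1640 with 10% heat-inactivated FCS, no antibiotics, 37 °C, 5% CO2. Cells seeded at 10^5 cells/mL and exposed 48 h to platinum complexes. MTT read at 570 nm after solubilizing in 2-propanol. IC50 is 50% absorbance drop versus control; ratio is resistant IC50 over sensitive IC50.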

| Substance | IC50 (IGROV-1) [µM] | IC50 (L1210 [1]) [µM] | IC50 (EVSA-T) [µM] | IC50 (WiDr) [µM] | IC50 (M19-MEL) [µM] | IC50 (L1210 [2]) [µM] | IC50 (MCF7) [µM] | IC50 (NCI-H226) [µM] | IC50 (A498) [µM] | Ratio (L1210 [3]) |
| --- | --- | --- | --- | --- | --- | --- | --- | --- | --- | --- |
| [{cis-Pt(NH3)2Cl}2(-pdn)](NO3)2 [listing 1 of 2 here] | 0.2 | 21.3 | > 85.2 | 13.3 | 7.2 | 5.7 | 23 | > 85.2 | 53 | – |
| CISPLATIN [listing 1 of 2 here] | – | – | – | – | – | – | – | – | – | 6.6 |
| CISPLATIN [listing 2 of 2 here] | 0.6 | – | 1.4 | 3.2 | 1.9 | 2.2 | 2.3 | 10.9 | 7.5 | – |
| [{cis-Pt(NH3)2Cl}2(-pzn)]Cl2 [listing 1 of 2 here] | – | – | – | – | – | – | – | – | – | 2.1 |
| [{cis-Pt(NH3)2Cl}2(-pzn)](NO3)2 [listing 1 of 2 here] | – | – | – | – | – | – | – | – | – | 3.5 |
| [{cis-Pt(NH3)2Cl}2(-pdn)](NO3)2 [listing 2 of 2 here] | – | – | – | – | – | – | – | – | – | 3.7 |
| [{cis-Pt(NH3)2Cl}2(-pzn)](NO3)2 [listing 2 of 2 here] | 1 | 3.5 | 47 | 2.4 | 20.9 | 1 | 17 | > 85.2 | 63.5 | – |
| [{cis-Pt(NH3)2Cl}2(-pzn)]Cl2 [listing 2 of 2 here] | 0.8 | 2.5 | 42.5 | 2 | 21.4 | 1.2 | 15.5 | > 91.9 | 54.1 | – |

Reference: ChEMBL document CHEMBL1136742, “New isomeric azine-bridged dinuclear platinum(II) complexes circumvent cross-resistance to cisplatin” (J Med Chem, 2003)
